This is an account of results in ChEMBL document CHEMBL4152268, “Synthesis of proline derived benzenesulfonamides: A potent anti-Trypanosoma brucei gambiense agent” (Eur J Med Chem, 2018).

In series [1] the test system is Trypanosoma brucei gambiense. Kind of series: Antitrypanosomal activity against Trypanosoma brucei gambiense GUTat 3.1 after 72 hrs by Alamar Blue assay. The series is classed as functional, organism-based. Particulars: GUTat 3.1, 72 h. The method in brief:
(§1)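 T. b. gambiense GUTat 3.1 was cultured in supplemented IMDM with 10% heat-inactivated FBS at 37 °C under 5.0% CO2/95% air. Parasites were seeded in 96-well plates, and compound in 5.0% DMSO was added for 72 h. Alamar Blue was then added for 3-6 h and fluorescence read (ex 528/20, em 590/35 nm). IC50 was obtained from the plate-reader software.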
(In general: Resazurin is reduced to fluorescent resorufin, in cell work by metabolically active cells.)

In a further series the test system is Mus musculus. Kind of series: Toxicity in ip dosed mouse measured over 72 hrs. The series is classed as organism-based. Particulars: in vivo. The method in brief: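 Male mice, grouped, given graded intraperitoneal doses; watched continuously 6 h, then kept under observation to 72 h, monitored 4 times daily, with behavioural changes and deaths recorded. Humane endpoints applied, with CO2 euthanasia. Percentage death per dose converted to probits to derive LD50 (μM/kg); mortality rate = dead/group size ×100.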

The subject of series [2] is Rattus norvegicus. Kind of series: Antiinflammatory activity in rat assessed as inhibition of carrageenan-induced paw edema at 100 mg/kg, po administered 1 hr followed by carrageenan challenge measured at 0.5 hrs by plethysmometer relative to control. The series is classed as functional. The method in brief: (§2)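 Rats dosed orally (test compounds 100 mg/kg; indomethacin reference 25 mg/kg). One hour later, 1% carrageenan suspension (0.05 mL/animal) was injected sub-plantar into the right hind paw. Paw size was measured by mercury-displacement plethysmometer, calibrated beforehand, at intervals after injection. Activity was calculated as percentage decrease in carrageenan-induced edema relative to control.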
On the technique in general: The carrageenan paw model is a standard test of acute inflammation.

Series [3] deals with Rattus norvegicus. Briefly: Antiinflammatory activity in rat assessed as inhibition of carrageenan-induced paw edema at 100 mg/kg, po administered 1 hr followed by carrageenan challenge measured at 1 hr by plethysmometer relative to control. The series is classed as functional. In a few lines:
as §2

For series [4], the system named is Rattus norvegicus. Kind of series: Antiinflammatory activity in rat assessed as inhibition of carrageenan-induced paw edema at 100 mg/kg, po administered 1 hr followed by carrageenan challenge measured at 2 hrs by plethysmometer relative to control. The series is classed as functional. In a few lines: as §2
Series [5] relates to Rattus norvegicus. Kind of series: Antiinflammatory activity in rat assessed as inhibition of carrageenan-induced paw edema at 100 mg/kg, po administered 1 hr followed by carrageenan challenge measured at 3 hrs by plethysmometer relative to control. The series is classed as functional. In a few lines:
as §2

Series [6] has as its system Trypanosoma brucei brucei. Briefly: Antitrypanosomal activity against Trypanosoma brucei brucei after 48 hrs by Alamar blue assay. The series is classed as functional, organism-based.
In series [7] the test system is Trypanosoma brucei gambiense. Briefly: Antitrypanosomal activity against Trypanosoma brucei gambiense. The series is classed as functional, organism-based. The method in brief:
as §1

Series [8] has as its system Rattus norvegicus. Kind of series: Antiinflammatory activity in rat assessed as inhibition of carrageenan-induced paw edema at 25 mg/kg, po administered 1 hr followed by carrageenan challenge measured at 0.5 hrs by plethysmometer relative to control. The series is classed as functional. In a few lines:
as §2

In series [9] the test system is Rattus norvegicus. Briefly: Antiinflammatory activity in rat assessed as inhibition of carrageenan-induced paw edema at 25 mg/kg, po administered 1 hr followed by carrageenan challenge measured at 1 hr by plethysmometer relative to control. The series is classed as functional. The method in brief:
as §2

For series [10], the system named is Rattus norvegicus. Kind of series: Antiinflammatory activity in rat assessed as inhibition of carrageenan-induced paw edema at 25 mg/kg, po administered 1 hr followed by carrageenan challenge measured at 2 hrs by plethysmometer relative to control. The series is classed as functional. The method in brief: as §2
The test system of series [11] is Rattus norvegicus. Briefly: Antiinflammatory activity in rat assessed as inhibition of carrageenan-induced paw edema at 25 mg/kg, po administered 1 hr followed by carrageenan challenge measured at 3 hrs by plethysmometer relative to control. The series is classed as functional. In a few lines:
as §2

In series [1], `Cc1ccc(S(=O)(=O)N2CC(O)C[C@H]2C(=O)Nc2ccc(C(=O)O)cc2)cc1` (stereo partly specified) had an IC50 of 155 nM. This compound also gave an LD50 with Mus musculus of 12.01 µM/g. For the same compound, the inhibition in vivo at 100 mg/kg in the series on Rattus norvegicus [2] was 58%; in the series with Rattus norvegicus [3], 60%; in the series on Rattus norvegicus [4], 67.2%; with Rattus norvegicus [5], 84%.
The compound `O=C(O)c1ccc(NC(=O)[C@@H]2CC(O)CN2S(=O)(=O)c2ccccc2)cc1` (stereo partly specified) yielded an IC50 in series [1] of 160 nM. In addition, the LD50 in the series with Mus musculus was 12.07 µM/g. For the same compound, the inhibition in vivo at 100 mg/kg was found to be 33.9% with Rattus norvegicus [2], 24.7% in the series on Rattus norvegicus [3], 27.3% with Rattus norvegicus [4] and 1.85% with Rattus norvegicus [5].
Consider `Cc1ccccc1S(=O)(=O)N1CC(O)C[C@H]1C(=O)Nc1ccc(C(=O)O)cc1` (stereo partly specified), for which, in series [1], the IC50 worked out at 157 nM. The compound further returned an LD50 with Mus musculus of 9.98 µM/g. Also, the inhibition in vivo at 100 mg/kg turned out to be 38.6% with Rattus norvegicus [2], 21.2% with Rattus norvegicus [3], 23.4% in the series with Rattus norvegicus [4] and 25.3% in the series with Rattus norvegicus [5].
In turn, `O=C(O)c1ccc(NC(=O)[C@@H]2CC(O)CN2S(=O)(=O)c2ccc([N+](=O)[O-])cc2)cc1` (stereo partly specified) showed a half-inhibitory concentration (IC50) in series [1] of 144 nM. The LD50 in the series on Mus musculus is 10.28 µM/g. For the same compound, the inhibition in vivo at 100 mg/kg with Rattus norvegicus [2] was 44.1%; with Rattus norvegicus [3], 48.5%; with Rattus norvegicus [4], 52.2%; with Rattus norvegicus [5], 62.8%.
For `Nc1nc(N)nc(Nc2ccc([As]3SCC(CO)S3)cc2)n1` (stereo unspecified) [MELARSOPROL], in [1], the IC50 came to 5 nM. In addition, the LD50 in the series on Mus musculus was found to be 8.75 µM/g.
For `Cc1ccccc1S(=O)(=O)N1CCC[C@H]1C(=O)Nc1ccc(C(=O)O)cc1`, the half-inhibitory concentration (IC50) in [1] came out at 134 nM. This compound also showed an LD50 in the series with Mus musculus of 13.09 µM/g. Besides, the inhibition in vivo at 100 mg/kg came to 35.8% with Rattus norvegicus [2], 39.4% in the series on Rattus norvegicus [3], 36.3% with Rattus norvegicus [4] and 40% in the series on Rattus norvegicus [5].
On to `CCCCN(CCCC)c1c([N+](=O)[O-])cc(S(=O)(=O)Nc2ccccc2)cc1[N+](=O)[O-]`, for which the IC50 in series [6] was found to be 120 nM.
As to `O=C(O)c1ccc(NC(=O)[C@@H]2CCCN2S(=O)(=O)c2ccc([N+](=O)[O-])cc2)cc1`, the concentration for half-maximal inhibition (IC50) in series [1] turned out to be 2 nM. For the same compound, the LD50 in the series on Mus musculus worked out at 8.65 µM/g. Also, the inhibition in vivo at 100 mg/kg with Rattus norvegicus [2] is 42.1%; in the series on Rattus norvegicus [3], 45.9%; with Rattus norvegicus [4] it was 50.1%; in the series on Rattus norvegicus [5], 52.3%.
Regarding `Cc1ccc(S(=O)(=O)N2CCC[C@H]2C(=O)Nc2ccc(C(=O)O)cc2)cc1`, the IC50 in series [1] was determined as 101 nM. In addition, in the series with Mus musculus, the LD50 turned out to be 11.92 µM/g. Further, the inhibition in vivo at 100 mg/kg with Rattus norvegicus [2] was 28.8%; in the series with Rattus norvegicus [3] it was 31.5%; in the series on Rattus norvegicus [4], 36.3%; in the series with Rattus norvegicus [5] it was 35.3%.
For the compound `CCS(=O)(=O)N1CCCc2cc(NS(=O)(=O)c3ccccc3F)ccc21`, the IC50 in series [7] was 1300 nM.
Turning to `COc1ccc2c(c1)c(CC(=O)O)c(C)n2C(=O)c1ccc(Cl)cc1` [INDOMETHACIN], the inhibition in vivo at 25 mg/kg in the series on Rattus norvegicus [8] is 56.9%; in the series on Rattus norvegicus [9], 63.5%; in the series with Rattus norvegicus [10] it was 64.8%; in the series with Rattus norvegicus [11], 63.6%.
`O=C(O)c1ccc(NC(=O)[C@@H]2CCCN2S(=O)(=O)c2ccccc2)cc1` registered an IC50 in series [1] of 159 nM. This compound also displayed an LD50 in the series on Mus musculus of 10.06 µM/g. The inhibition in vivo at 100 mg/kg is 23.6% with Rattus norvegicus [2], 26.3% in the series with Rattus norvegicus [3], 29.4% with Rattus norvegicus [4] and 31.1% in the series with Rattus norvegicus [5].

Usually IC50 stands for the concentration that gives 50% inhibition. A high value points to lower potency. One may read the inhibition in vivo as the share of the control response that was lost under treatment.
